# CDK5 inh – inhibitors of human CDK5/p35 kinase, primary screen, biochemical, single concentration | Cyclin-dependent kinase 5 (Homo sapiens) + Cyclin-dependent kinase 5 activator 1 (Homo … | Recombinant CDK5/p35, ADP-Glo luminescence, 60 min | inhibition, % at 10 µM | actives 0.01% (n = 330,000) | AID 488839, 2010;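 active = highest replicate inhibition of at least 50% and at least 75% of replicates reaching 50%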;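 note: plate controls were DMSO neutral control for no effect and GW8510 at 10 µM for full effect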
# Rtt109 HAT inh – inhibitors of C. albicans Rtt109/Vps75 HAT, primary screen, biochemical, ThioGlo CoA-SH fluorescence, plate reader | Histone acetyltransferase RTT109 (Candida albicans (strain SC5314 / ATCC MYA-2876)), … | purified Rtt109/Vps75, 4 h | inhibition, % at 34.9 µM | actives 0.16% (n = 330,000) | AID 540336, 2011;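 active = inhibition of at least 50% in every replicate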
# Dyrk1A ADPGlo – rat Dyrk1A kinase inhibitors, primary screen, biochemical, single point, plate reader. ADP-Glo luminescence, NFATc1 peptide. inhibition, % at 12.5 µM. actives 0.43% (n = 310,000). AID 504441, 2011; in the data active = inhibition above about 50%;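 note: plate controls were vehicle with enzyme for no effect and no enzyme for full effect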
# dFosB act – activators of delta FosB homodimer, primary screen, biochemical, fluorescence polarization, TAMRA-CDK5 oligo, single point | activation, % at 25 µM | AID 493131, 2011 | actives 0.99% (n = 340,000) | purified delta FosB; percent of positive-control signal above neutral wells | Protein FosB (Mus musculus), P13346;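 active = mean activation above about 17%, with every replicate also reaching it, limit read from the data, passing the limit was not always enough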
# Target sequence (P13346 whole entry, looked up): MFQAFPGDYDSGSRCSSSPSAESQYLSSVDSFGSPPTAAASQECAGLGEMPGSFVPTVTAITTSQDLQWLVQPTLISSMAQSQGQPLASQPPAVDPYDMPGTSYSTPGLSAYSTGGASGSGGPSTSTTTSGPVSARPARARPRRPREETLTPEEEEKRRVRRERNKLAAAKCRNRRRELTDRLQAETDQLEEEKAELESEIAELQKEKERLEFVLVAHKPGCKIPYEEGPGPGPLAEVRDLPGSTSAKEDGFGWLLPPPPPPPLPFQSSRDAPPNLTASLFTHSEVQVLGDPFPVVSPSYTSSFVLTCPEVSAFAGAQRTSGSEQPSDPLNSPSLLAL
# CAL PDZ FP-1 – CAL PDZ peptide-binding inhibitors, primary screen, biochemical, fluorescence polarization, Cer-tagged CAL PDZ, HTS | Golgi-associated PDZ and coiled-coil motif-containing protein (Homo sapiens), Q9HD26 | purified CAL PDZ, TMR-peptide fluorescence polarization, 1 h | inhibition, % at 20 µM | actives 0.02% (n = 330,000) | AID 504414, 2011;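 active = highest replicate inhibition of at least 40%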;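 note: plate controls were DMSO neutral control wells for no effect and unlabeled competitor peptide control wells for full effect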
#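 material = purified tagged CAL PDZ domain construct (CerCALP) | compound dosing = 20 µM, one dose | times = 1 h at RT | measured by = fluorescence polarization from S- and P-plane intensities, G-factor corrected | read-out = inhibition from polarization loss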
# CAL PDZ FP-2 – untagged CAL PDZ binding inhibitors, primary screen, biochemical, fluorescence polarization, HTS; actives 0.92% (n = 300,000); purified CAL PDZ, TMR-peptide fluorescence polarization, 1 h; Golgi-associated PDZ and coiled-coil motif-containing protein (Homo sapiens), Q9HD26; inhibition, % at 24.9 µM;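 active = mean inhibition of at least 30% with at least half of replicates also reaching 30%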;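 note: 0% = DMSO neutral control and 100% = excess unlabeled competitor peptide PRC23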
# An asterisk follows results filed as active; ? = inconclusive; . = no result shown; + = active, no number. Shown are actives, neighbours in structure and some others; about 2.2% of the full set was active somewhere.
SMILES,CDK5 inh,Rtt109 HAT inh,Dyrk1A ADPGlo,dFosB act,CAL PDZ FP-1,CAL PDZ FP-2
O=C(Nc1ccc(Cl)cc1Cl)NC1CCCC1,0.5,5.3,-0.6,-2.6,-2.0,-2.7
CC(C)(C)C(=O)NNC(=O)C1CC1(c1ccccc1)c1ccccc1 (stereo not given),-0.1,2.2,-1.0,2.7,0.7,35.0*
O=C(NCC1CCCO1)C1CCN(S(=O)(=O)c2cc(Cl)ccc2Cl)CC1 (stereo not given),1.8,-9.9,7.1,-3.0,-1.8,-4.3
CC(=O)NC1C(=O)N(CCN2CCOCC2)c2ccc(C)cc21 (stereo not given),0.3,-9.1,-7.7,-19.0,40.0,63.8*
COC(=O)c1cc(-c2ccccc2)sc1NC(=O)CN1C(=O)c2ccccc2C1=O,2.1,1.2,.,-1.5,0.0,122.6*
COc1cc2c(c(OC)c1OC)-c1ccc(SC)c(=O)cc1C(NC(=O)C(F)(F)F)CC2 (stereo not given),-0.2,1.2,2.9,-4.8,0.6,-1.9
Cc1cccc2[nH]c(CN(C)C(=O)C3CCC(=O)N(C4CC4)C3)nc12 (stereo not given),0.9,-2.1,-5.3,-1.9,-1.1,42.7*
N#CCC(=O)Nc1nc(-c2ccc3c(c2)OCCO3)cs1,-0.6,.,5.3,-0.5,-0.4,74.1*
O=C(CSc1nnc(NC(=O)c2ccccc2)s1)NC1CCCC1,0.9,-3.5,0.1,-0.5,0.7,-3.1
Cc1cccc(C(=O)OC(C)C(=O)N2CCc3ccccc3C2)c1C (stereo not given),-1.3,11.5,-3.4,-4.2,-0.7,52.0*
Cc1n[nH]c(C)c1CCN(C)Cc1cn(C)nc1-c1ccc2c(c1)OCCO2,-0.1,2.0,-4.9,4.7,-0.3,101.8*
CC(C)n1c(O)c(N=NC(=O)c2ccccc2NS(=O)(=O)c2cccs2)c2ccccc21,2.3,5.2,0.0,29.6*,-0.4,2.8
O=C(O)CN1C(=O)/C(=C/c2ccc(N3CCCCC3)o2)SC1=S,6.9,4.6,7.2,85.5*,-0.4,3.3
COCC(C)n1c(SCC(=O)N2CC(=O)Nc3ccccc32)nc2ccccc2c1=O (stereo not given),-0.8,2.7,3.1,-4.7,-1.8,46.7*
COC(CNS(=O)(=O)c1cc2c3c(c1)CCN3C(=O)CC2)OC,-0.1,4.9,-2.8,-4.3,-0.5,48.1*
COc1ccccc1NC(=O)CN1CCC(c2nc3ccccc3[nH]2)CC1,-0.7,8.6,-2.0,1.8,-1.1,.
Cc1ccc(N(C(=O)CCCC(=O)Nc2ccccn2)C(C(=O)NC2CCCC2)c2ccc(O)cc2)cc1C (stereo not given),0.3,11.8,1.1,-14.8,0.0,-0.3
O=C(NCc1ccc(F)cc1)c1cc(S(=O)(=O)N2CCCCC2)ccc1N1CCOCC1,0.9,1.0,-7.4,-12.0,-0.3,-3.8
COC(=O)c1ccc(CN2C(=O)NC3(CCC(C)CC3)C2=O)cc1 (stereo not given),-1.2,3.6,0.4,1.5,0.3,-0.3
CCOc1ccc(C(=O)NCC(c2cccs2)N(C)C)cc1OCC (stereo not given),1.8,-4.6,-0.9,-6.9,0.3,4.8
COc1ccc(N(CC(=O)Nc2ccccc2C(=O)N2CCCC2)S(C)(=O)=O)cc1,0.2,-5.4,-9.3,2.2,-1.5,-9.7
CCOC(=O)C1(CCOc2ccccc2)CCN(Cc2nccn2CC)CC1,-0.1,4.1,3.7,-3.3,-0.5,32.5*
O=C(COC(=O)CCC(=O)c1cccs1)Nc1ccccc1[N+](=O)[O-],-5.3,-4.2,9.7,3.3,-6.3,1.0
CCc1noc(C)c1C(=O)N1CCN(S(=O)(=O)c2cccs2)CC1,-0.2,-4.2,-5.5,8.8,-0.1,50.3*
CC(C)n1cc(/C=N/Nc2ccc(C(=O)O)cc2)c2ccccc21,-1.1,9.8,9.9,-4.1,0.2,71.4*
SMILES,CDK5 inh,Rtt109 HAT inh,Dyrk1A ADPGlo,dFosB act,CAL PDZ FP-1,CAL PDZ FP-2
O=C(CSc1nnc2ccccn12)NNC(=O)c1cccc(Cl)c1,-0.2,57.6*,-0.7,0.3,0.5,-2.5
COc1cc(/C=C2/SC(N)=NC2=O)ccc1Oc1ccc([N+](=O)[O-])cc1[N+](=O)[O-],2.0,-2.6,37.5,?,-1.0,-0.3
O=c1c2cc3c(cc2[nH]c(=S)n1CCN1CCOCC1)OCO3,-0.2,3.1,5.0,4.6,.,45.3*
O=C(C1CC=CCC1)N1CCC(CO)(Cc2ccc(Cl)cc2)CC1 (stereo not given),-0.9,-3.4,0.1,-3.7,-0.8,0.6
Cc1ccc(-c2ccc(C(=O)NCCCNC(=O)c3cnccn3)o2)cc1Cl,0.5,1.7,13.9,-19.8,-1.2,.
COc1ccc(S(=O)(=O)N2CCOCC2)cc1NC(=O)CN1CCCCCC1,0.2,2.8,-0.1,0.6,31.9,35.6*
COc1ccc(Nc2nc(NCc3ccco3)nc(N/N=C/c3ccccc3)n2)cc1,0.8,24.5,-1.9,29.1*,-0.5,-2.0
COc1cccc(CNC(=O)Cn2ncc3c(=O)oc4ccccc4c32)c1,-2.1,-6.5,-0.1,2.3,-1.4,-5.8
Cn1c(N)c(S(=O)(=O)N2CCCC2)c(=O)n(C)c1=O,1.3,-1.9,3.1,5.9,-0.7,46.5*
CCCCNS(=O)(=O)CCNCc1ccco1,-0.5,4.7,-17.0,-9.5,-0.6,-3.9
COc1ccc(NC(=O)Cn2c(=O)n(CC(=O)NCc3ccco3)c(=O)c3ccccc32)cc1OC,-1.2,-1.5,-4.4,11.1,.,-12.1
CCOc1ccc(N(CC(=O)NCCc2ccccc2)S(=O)(=O)c2ccccc2)cc1,-1.0,-7.4,0.2,-3.1,-2.7,-1.6
Cc1ccc(NC(=S)NC(=O)C2CC2)cc1Cl,0.2,11.6,5.7,-11.2,-3.5,51.8*
CCc1noc(N)c1C(=O)Nc1ccc(Cl)cc1,.,-6.6,.,1.1,-3.3,-1.0
O=C(CSc1nnc(-c2ccccc2)n1Cc1ccccc1)N1CCOCC1,-0.8,0.0,-0.3,-3.0,.,0.7
Cc1ccc(NC(=S)Nc2ccc(OC(F)F)c(Cl)c2)cc1F,-0.8,3.0,6.4,-7.4,0.2,65.7*
O=C(O)c1ccccc1NS(=O)(=O)c1cccc(-n2sc3ccccc3c2=O)c1,0.6,152.7*,4.8,-6.8,0.0,33.6*
CN(C)S(=O)(=O)n1cc(/C=C(\NC(=O)c2ccccc2)C(=O)N2CCCC2)c2ccccc21,3.8,73.7*,-1.6,-8.9,-1.8,7.2
